High-throughput results from PubChem.
The entries come from a sample that favours hits as a whole.
HCT116 PTEN-null: suppresses growth of cells with PTEN deletion | viability, % at 10 µM | HCT116 PTEN-null viability, CellTiter-Glo, 60 h; stronger effect = lower value | 140,000 compounds, 1.2% hits;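 active means viability at or below a set limit, 4 SD under the median of all tested compounds, cut at about 3.7% in these data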;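 further: PTEN knockout HCT116 line with beta catenin targeted HCT116 as companion control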
HUVEC inhibit: blocks proliferation of human endothelial cells; HUVEC proliferation, CellTiter-Glo luminescence, 72 h; stronger effect = lower value; viability, % at 10 µM (by protocol); 86,000 compounds, 1.1% hits;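 active means viability at or below 30%; inactive means viability above 30%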;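 further: 100% = median luminescence of DMSO-only cell control wells on each plate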
Lung fibro prol: blocks proliferation of human lung fibroblasts; LL 47 human lung fibroblast viability, ATP luminescence; stronger effect = lower value; viability, % at 10 µM; 85,000 compounds, 1.1% hits; AID 719;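 active means viability at or below 50% in the single dose screen; inactive means viability above 50%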;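 further: compound exposure lasted 72 h before the ATP readout; 100% = median luminescence of untreated cell-only wells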
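Material: human LL 47 lung fibroblast cells; quantity: 1,150 cells/well; medium: IMEM plus 15% FBS; doses: 0.1% DMSO in all compound wells; timing: overnight attachment after seeding, then 72 h compound exposure at 37 °C; detection: CellTiter-Glo luminescence; measure: % viability of median cell-only signal; controls: cell-only wells, no compound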
H69AR inhibit: growth inhibitors of human H69AR lung tumor cells; H69AR lung tumor viability, ATP luminescence, 72 h; stronger effect = lower value; 85,000 compounds, 6% hits; viability, % at 10 µM;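 active means viability at or below 40%; inactive means viability above 40%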;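 further: multidrug resistant small cell line overexpressing MRP-1 efflux transporter; 100% = mean luminescence of untreated control wells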
bCat KO growth: beta-catenin-lacking colon tumor cell growth suppression. viability, % at 10 µM. 140,000 compounds, 1.5% hits. HCT116 beta-catenin knockout viability, CellTiter-Glo, 60 h; stronger effect = lower value;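 active means viability at or under a set limit, the compound median less 4 SD, cut at about 6% in these data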;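 further: 0% = Hyamine 1622 control at 20 µM and 100% = untreated cell control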
* hit, by the source's call; . = no result shown.

SMILES	HCT116 PTEN-null	HUVEC inhibit	Lung fibro prol	H69AR inhibit	bCat KO growth
Cc1ccccc1N1C(=O)c2ccccc2N2C(=O)c3ccccc3C12 (configuration not stated)	75.3	84.6	80.2	57.7	76.1
CC(C)=CCCC(C)CN1CCC(O)CC1 (configuration not stated)	91.4	81.1	95.8	84.8	94.1
Cc1onc(-c2c(F)cccc2Cl)c1C(=O)Nc1sc2c(c1C#N)CCC(C(C)(C)C)C2 (configuration not stated)	74.2	75.5	71.8	79.9	74.4
Cc1ccc(C(C)C)c(Oc2nnnn2-c2ccccc2)c1	62.1	84.4	87.1	30.2*	55.5
Cc1ccc(C(=O)N/C(N)=N/c2nc3ccccc3o2)cc1	38.8	94.0	102.6	46.9	43.9
C(=C\c1nc(N2CCCC2)c2ccccc2n1)/c1ccccc1	2.2*	.	.	.	1.8*
Cc1ccc(S(=O)(=O)n2nc(C)cc2C)cc1	94.9	79.9	97.0	88.7	102.2
Cc1ccc(Oc2ccc(S(=O)(=O)N3CCOCC3)cc2C(N)=O)c(-n2nc3ccccc3n2)c1	10.4	41.8	53.0	31.4*	14.9
Cc1cc(C)c(S(=O)(=O)N2CCCOC2CNC(=O)C(=O)NCc2ccco2)c(C)c1 (configuration not stated)	91.9	.	.	.	101.0
CCOC(=O)Cc1cc(=O)n2[nH]c(C)c(-c3ccc(Cl)cc3)c2n1	29.2	45.6	68.8	16.0*	31.1
COc1cc2c(cc1OC)C(=NCCC(=O)O)NC(C)(C)C2	.	101.2	107.4	90.7	.
Cc1onc(-c2ccccc2)c1C(=O)Nc1sc2c(c1C(N)=O)CCC2	86.1	89.1	90.7	34.1*	80.5
Cc1ccc(OCc2ccc(C(=O)Nc3nc4ccccc4n3C)o2)c([N+](=O)[O-])c1	90.9	.	.	.	91.9
Cc1ccc(NC(C#N)c2ccccc2OCc2ccccc2)cc1 (configuration not stated)	41.0	.	.	.	32.7
COc1cc(OC)c2c(c1)C(=O)OC2	97.0	.	.	.	91.1
CCOC(=O)Cc1c(C)nc2c(-c3ccc(Cl)cc3)c[nH]n2c1=O	55.1	57.1	.	22.7*	62.2
c1csc(-c2nc3c4ccccc4c4ccccc4c3[nH]2)c1	47.3	57.0	89.0	29.6*	33.1
N#CC(C#N)=C1C=CC=CN1/C(=C\c1ccco1)C(=O)c1ccc(Cl)cc1	2.2*	.	.	.	2.4*
O=c1c(Cl)nc2cc(Cl)ccc2n1CCNc1ncc(C(F)(F)F)cc1Cl	1.2*	.	.	.	1.4*
O=C(CCC(=O)c1ccc(F)cc1)Nc1cc(Cl)cc(Cl)c1	.	.	.	.	96.0
Cc1ccc(C)c(C(C)NC(=O)C2C3CCC(O3)C2C(=O)O)c1 (configuration not stated)	92.8	29.4*	105.2	22.8*	88.5
COc1ccc(C2CNC(=O)C2)cc1OC1CCCC1 (configuration not stated)	99.4	96.5	88.1	88.9	105.3
Cn1ncc2c1ncn1c(-c3ccccc3Cl)nnc21	.	89.6	99.4	94.4	.
CC(=O)Nc1ccc(NC2=Nc3ccccc3N3C2=Nc2c(c(C)nn2-c2ccccc2)C3c2ccccc2)cc1 (configuration not stated)	26.9	76.0	33.5*	67.3	21.8
COc1ccc(NC(=O)NCCN2CCN(c3cccc(Cl)c3)CC2)cc1	99.5	93.3	103.9	86.9	82.9
SMILES	HCT116 PTEN-null	HUVEC inhibit	Lung fibro prol	H69AR inhibit	bCat KO growth
O=C(NC1CCCC1)c1noc2c1CCCCC2	95.2	97.5	101.5	100.0	96.0
O=C(CNS(=O)(=O)c1cccc2nsnc12)NCc1ccc(Cl)cc1	84.1	97.1	100.0	93.0	84.9
CC(Oc1cc(-c2ccccc2)cc2ccccc12)C(=O)N1CCOCC1 (configuration not stated)	77.9	80.3	94.2	35.8*	89.7
Cn1c(=O)c2c(nc(N3CCN(Cc4ccccc4)CC3)n2CCCc2ccccc2)n(C)c1=O	44.8	67.0	89.4	73.8	51.5
Cc1c(Cc2ccc3c(c2)OCO3)sc(NC(=O)C(C)(C)C)c1C#N	40.3	84.5	83.6	38.3*	46.9
CC(=O)Oc1cc2oc(=O)cc(C)c2cc1OC(C)=O	73.9	77.7	83.6	36.1*	58.9
Cc1cccn2c(=O)c3cc(C(=O)N4c5ccccc5CC4C)n(C)c3nc12 (configuration not stated)	45.0	77.4	83.1	41.8	63.4
COc1ccc(NC(=O)N(Cc2ccc3c(c2)OCO3)C2CC(=O)N(c3ccc(OC)cc3)C2=O)cc1 (configuration not stated)	83.2	87.8	97.3	39.6*	87.2
Cc1nn(Cc2ccc(Cl)c(Cl)c2)c(C)c1NC(=O)c1cc(-c2ccc3c(c2)OCO3)on1	1.8*	12.2*	76.4	1.4*	1.5*
CCCc1nc(-c2cc3ccc(C)cc3[nH]c2=O)no1	88.6	93.8	99.4	101.4	83.1
CCOC(=O)c1cc2sc(C)cc2n1CC(=O)N(CC)CC	79.9	104.1	106.1	86.1	85.2
CCOc1ccc2[nH]c(=O)c(CN(Cc3ccco3)C(CC)c3nnnn3Cc3ccccc3)cc2c1 (configuration not stated)	33.0	74.1	88.0	2.4*	39.2
CCOC(=O)c1[nH]c(C)c(C(=O)c2cc(F)ccc2F)c1C	13.4	50.1	56.8	29.8*	13.5
COc1ccc(NC(=O)C(=O)N2N=C(C(C)C)CC2(O)C(F)(F)F)cc1 (configuration not stated)	113.5	.	.	.	100.0
C=CCSc1nc2ccccc2n1C(=O)/C=C/c1ccc(OC)c(OC)c1	1.8*	.	.	.	1.8*
O=C(CSC1=NCCS1)Nc1nc2c(s1)CCCC2	94.3	73.4	98.8	17.1*	87.4
CCC(=O)NC(c1ccccc1OC)c1ccc2cccnc2c1O (configuration not stated)	2.7*	4.1*	11.5*	1.8*	3.9*
CCCCCN=Cc1c(C)[nH]n(-c2nc3ccccc3s2)c1=O	16.2	12.9*	29.3*	6.4*	17.1
CCOc1ccc(NC(=O)CN2CCN(CC(=O)c3ccc(OCC)cc3)CC2)cc1	101.6	97.8	91.4	86.1	83.6
O=C1CC(Sc2ncccn2)C(=O)N1c1ccccc1 (configuration not stated)	103.1	104.0	104.8	96.6	113.8
O=C(N/C(=C\c1cccnc1)C(=O)N1CCOCC1)c1cccc(Br)c1	94.0	.	.	.	97.2
COc1ccc(N/C(N)=N/c2nc(CSc3ccc(Cl)cc3)cc(=O)[nH]2)cc1	74.6	53.9	93.8	16.3*	78.1
COc1ccc2c(c1OC)C(=O)N1c3ccccc3N=C(c3ccc([N+](=O)[O-])cc3)CC21 (configuration not stated)	37.9	.	.	.	47.2
O=C(c1ccc(Cl)cc1)C(Cn1cncn1)C(Sc1ccccc1)c1ccccc1 (configuration not stated)	4.7	.	.	.	5.6*
N#CC1=C(N)Oc2cc(N)ccc2C1C1CC=CCC1 (configuration not stated)	21.5	61.5	95.8	29.1*	22.4
